ChEMBL document CHEMBL4311952, “Discovery and Development of a Series of Pyrazolo[3,4-d]pyridazinone Compounds as the Novel Covalent Fibroblast Growth Factor Receptor Inhibitors by the Rational Drug Design” (J Med Chem, 2019)
In brackets after ≈: the same amount, converted by molar mass.

Tests used:
[1] = Kinetic solubility of the compound in pH 7.4 PBS by nephelometric method; type: physicochemical; settings: read-out: Kinetic_solubility
[2] = Half life in mouse liver microsomes at 0.1 uM in presence of NADPH by LC-MS/MS analysis; type: ADME, Microsome; settings: for half-life at 0.1 µM: liver microsomes
Summary of the method: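 Mouse liver microsomes at 0.33 mg/mL protein with 5 mM MgCl2, 0.1 μM compound, 1 mM NADPH, 0.1 M Tris/HCl pH 7.4, final DMSO 0.01%. Pre-warmed 10 min at 37 °C, started with NADPH. Sampled at 0, 7, 17, 30 and 60 min, quenched with methanol, analysed by LC-MS/MS in duplicate. T1/2 = -0.693/k from first-order consumption.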

[3] = Stability in rat blood at 5 uM measured after 5 hrs by LC-MS/MS analysis; type: ADME, tissue-based
Summary of the method: (§1)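 Compound at 5 μM in fresh rat blood at 37 °C; samples at 0, 0.5, 1.0, 2.0 and 5.0 h, stopped by methanol protein precipitation; percentage of residual parent measured by LC-MS/MS.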

[4] = Cmax in Sprague-Dawley rat at 10 mg/kg, iv by LC-MS/MS analysis; type: ADME, organism-based; parameters: dose 10 mg/kg, route intravenous; settings: in vivo
Summary of the method: (§2)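 SD rats dosed IV 10 mg/kg, PO 20 mg/kg or IP 20 mg/kg in 5% DMSO + 5% Tween-80 in 90% saline. Blood collected after dosing and spun to plasma. Plasma deproteinized with methanol containing internal standard, centrifuged, diluted with methanol and spun again. Compound in supernatant quantified by LC/MS/MS.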

[5] = Cmax in Sprague-Dawley rat at 20 mg/kg, po by LC-MS/MS analysis; type: ADME, organism-based; parameters: dose 20 mg/kg, route oral; settings: in vivo; summary of the method: as §2
[6] = AUC (0 to infinity) in Sprague-Dawley rat at 20 mg/kg, po by LC-MS/MS analysis; type: ADME, organism-based; parameters: dose 20 mg/kg, route oral, time infinity; settings: in vivo; summary of the method: as §2
[7] = MRT in Sprague-Dawley rat at 20 mg/kg, po by LC-MS/MS analysis; type: ADME, organism-based; settings: in vivo
Summary of the method: (§3)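 SD rats dosed in 5% DMSO + 5% Tween-80 in 90% saline, IV 10 mg/kg, PO 20 mg/kg or IP 20 mg/kg; blood collected and centrifuged to plasma, which was deproteinized with methanol containing internal standard, diluted and re-centrifuged; concentrations by LC/MS/MS.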

[8] = Tmax in Sprague-Dawley rat at 20 mg/kg, po by LC-MS/MS analysis; type: ADME, organism-based; settings: in vivo; summary of the method: as §3
[9] = AUC (0 to t) in Sprague-Dawley rat at 10 mg/kg, iv by LC-MS/MS analysis; type: ADME, organism-based; settings: in vivo; summary of the method: as §2
[10] = AUC (0 to t) in Sprague-Dawley rat at 20 mg/kg, po by LC-MS/MS analysis; type: ADME, organism-based; settings: in vivo; summary of the method: as §2
[11] = Half life in Sprague-Dawley rat at 10 mg/kg, iv by LC-MS/MS analysis; type: ADME, organism-based; settings: in vivo; summary of the method: as §2
[12] = Oral bioavailability in Sprague-Dawley rat at 20 mg/kg by LC-MS/MS analysis; type: ADME, organism-based; settings: in vivo; summary of the method: as §3
[13] = AUC (0 to infinity) in Sprague-Dawley rat at 10 mg/kg, iv by LC-MS/MS analysis; type: ADME, organism-based; parameters: dose 10 mg/kg, time infinity, route intravenous; settings: in vivo; summary of the method: as §2
[14] = MRT in Sprague-Dawley rat at 10 mg/kg, iv by LC-MS/MS analysis; type: ADME, organism-based; settings: in vivo; summary of the method: as §3
[15] = Half life in Sprague-Dawley rat at 20 mg/kg, po by LC-MS/MS analysis; type: ADME, organism-based; settings: in vivo; summary of the method: as §2
[16] = Clearance in Sprague-Dawley rat at 10 mg/kg, iv by LC-MS/MS analysis; type: ADME, organism-based; settings: in vivo; summary of the method: as §2
[17] = Tmax in Sprague-Dawley rat at 10 mg/kg, iv by LC-MS/MS analysis; type: ADME, organism-based; settings: in vivo; summary of the method: as §3
[18] = Drug metabolism in mouse liver microsomes at 3 uM measured after 180 mins by UPLC-UV/Q-TOF MS analysis; type: ADME, Microsome; settings: 3 h
[19] = Drug metabolism in rat liver microsomes assessed as amino demethylation at 3 uM measured after 180 mins by UPLC-UV/Q-TOF MS analysis; type: ADME, Microsome; settings: 3 h
Summary of the method: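 Human, mouse, rat, dog or monkey liver fractions (1.0×10^6 cells/mL) in William's medium E (pH 7.4) with 3.0 μM substrate, 37 °C for 180 min. Stopped with equal volume ice-cold acetonitrile. Duplicates pooled per species, spun, dried under nitrogen, reconstituted in acetonitrile/water 10:90. Metabolites profiled by UPLC-UV/Q-TOF MS.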

[20] = Drug metabolism in mouse liver microsomes assessed as amino demethylation at 3 uM measured after 180 mins by UPLC-UV/Q-TOF MS analysis; type: ADME, Microsome; settings: 3 h
[21] = Stability in rat blood assessed as parent compound remaining at 5 uM measured after 5 hrs by LC-MS/MS analysis; type: ADME, tissue-based; settings: read-out: Stability; summary of the method: as §1
[22] = AUC (0 to t) in Sprague-Dawley rat at 20 mg/kg, ip by LC-MS/MS analysis; type: ADME, organism-based; settings: in vivo; summary of the method: as §2
[23] = Drug metabolism in dog liver microsomes assessed as amino demethylation at 3 uM measured after 180 mins by UPLC-UV/Q-TOF MS analysis; type: ADME, Canis lupus familiaris, Microsome; settings: 3 h
[24] = Volume of distribution at steady state in Sprague-Dawley rat at 10 mg/kg, iv by LC-MS/MS analysis; type: ADME, organism-based; settings: in vivo; summary of the method: as §3
[25] = AUC (0 to infinity) in Sprague-Dawley rat at 20 mg/kg, ip by LC-MS/MS analysis; type: ADME, organism-based; parameters: dose 20 mg/kg, time infinity, route intraperitoneal; settings: in vivo; summary of the method: as §2
[26] = Half life in Sprague-Dawley rat at 20 mg/kg, ip by LC-MS/MS analysis; type: ADME, organism-based; settings: in vivo; summary of the method: as §2
[27] = MRT in Sprague-Dawley rat at 20 mg/kg, ip by LC-MS/MS analysis; type: ADME, organism-based; settings: in vivo; summary of the method: as §3
[28] = Tmax in Sprague-Dawley rat at 20 mg/kg, ip by LC-MS/MS analysis; type: ADME, organism-based; settings: in vivo; summary of the method: as §3
[29] = Cmax in Sprague-Dawley rat at 20 mg/kg, ip by LC-MS/MS analysis; type: ADME, organism-based; parameters: dose 20 mg/kg, route intraperitoneal; settings: in vivo; summary of the method: as §2
[30] = Drug metabolism in mouse liver microsomes assessed as oxidation at 3 uM measured after 180 mins by UPLC-UV/Q-TOF MS analysis; type: ADME, Microsome; settings: 3 h
[31] = Drug metabolism in rat liver microsomes assessed as oxidation at 3 uM measured after 180 mins by UPLC-UV/Q-TOF MS analysis; type: ADME, Microsome; settings: 3 h
[32] = Drug metabolism in monkey liver microsomes assessed as oxidation at 3 uM measured after 180 mins by UPLC-UV/Q-TOF MS analysis; type: ADME, Macaca mulatta, Microsome; settings: rhesus monkey, 3 h
[33] = Drug metabolism in dog liver microsomes assessed as oxidation at 3 uM measured after 180 mins by UPLC-UV/Q-TOF MS analysis; type: ADME, Canis lupus familiaris, Microsome; settings: 3 h
[34] = Drug metabolism in human liver microsomes assessed as oxidation at 3 uM measured after 180 mins by UPLC-UV/Q-TOF MS analysis; type: ADME, Microsome; settings: 3 h
[35] = Drug metabolism in human liver microsomes assessed as amino demethylation at 3 uM measured after 180 mins by UPLC-UV/Q-TOF MS analysis; type: ADME, Microsome; settings: 3 h
[36] = Drug metabolism in monkey liver microsomes assessed as amino demethylation at 3 uM measured after 180 mins by UPLC-UV/Q-TOF MS analysis; type: ADME, Macaca mulatta, Microsome; settings: rhesus monkey, 3 h

Q: For `CC(=O)c1cc(Br)ccc1O`, which solubility kinetic [1] is on record?
A: 50 µM (≈ 10.8 µg/mL)

Q: With `CC(=O)c1ccccc1O` as the compound, how does the solubility kinetic [1] read?
A: 50 µM (≈ 6.81 µg/mL)

Q: Which half-life at 0.1 µM [2] does the source give for `Cc1ccc2oc(-c3c4c(N)n[nH]c(=O)c4nn3-c3ccc(NC(=O)/C=C/CN(C)C)cc3)c(C)c2c1` here?
A: 1.05 h

Q: What about the solubility kinetic [1] of the same compound?
A: 50 µM (≈ 24.9 µg/mL)

Q: What about the Stability [3] of the same compound?
A: Stable

Q: With `C=CC(=O)Nc1ccc(-n2nc3c(=O)[nH]nc(N)c3c2-c2oc3ccc(C)cc3c2C)cc1` as the compound, how does the Cmax [4] read?
A: 1880 ng/mL

Q: And the half-life at 0.1 µM [2]?
A: 0.517 h

Q: And the Cmax [5]?
A: 12.9 ng/mL

Q: And the AUC(0-inf) [6]?
A: 6.4 ng·h/mL

Q: And the MRT [7]?
A: 2.17 h

Q: And the solubility kinetic [1]?
A: 20 µM (≈ 8.81 µg/mL)

Q: What about the Tmax [8] of the same compound?
A: 0.861 h

Q: What about the AUC(0-t) [9] of the same compound?
A: 1090 ng·h/mL

Q: And the AUC(0-t) [10]?
A: 6.4 ng·h/mL

Q: And the half-life [11]?
A: 6.25 h

Q: What about the bioavailability [12] of the same compound?
A: 0.29%

Q: What about the AUC(0-inf) [13] of the same compound?
A: 1270 ng·h/mL

Q: What about the MRT ([14]; Sprague-Dawley, read-out: MRT) of the same compound?
A: 5.04 h

Q: And the half-life [15]?
A: 1.77 h

Q: And the clearance ([16]; Sprague-Dawley)?
A: 143 mL/min/kg

Q: What about the Tmax [17] of the same compound?
A: 4.98 min

Q: With `C=CC(=O)Nc1ccc(-n2nc3c(=O)[nH]nc(N)c3c2-c2oc3ccc(Cl)cc3c2C)cc1` as the compound, how does the half-life at 0.1 µM [2] read?
A: 0.483 h

Q: And the solubility kinetic [1]?
A: 20 µM (≈ 9.22 µg/mL)

Q: For `Cc1c(-c2c3c(N)n[nH]c(=O)c3nn2-c2ccc(NC(=O)/C=C/CN(C)C)cc2)oc2ccc(Br)cc12`, which solubility kinetic [1] is on record?
A: 50 µM (≈ 28.1 µg/mL)

Q: With `Cc1c(-c2c3c(N)n[nH]c(=O)c3nn2-c2ccc(NC(=O)/C=C/CN(C)C)cc2)oc2ccc(Cl)cc12` as the compound, how does the Drug metabolism [18] read?
A: 20%

Q: What about the Drug metabolism [19] of the same compound?
A: Metabolite_Detected

Q: And the t1/2 ([2]; microsomes, 0.1 µM)?
A: 1.72 h

Q: And the Cmax [5]?
A: 7.3 ng/mL

Q: What about the Drug metabolism [20] of the same compound?
A: Metabolite_Detected

Q: And the AUC(0-inf) [6]?
A: 51.5 ng·h/mL

Q: And the remaining at 5 h, 5 µM [21]?
A: 20%

Q: And the MRT [7]?
A: 7.33 h

Q: What about the AUC(0-t) [22] of the same compound?
A: 16800 ng·h/mL

Q: And the Drug metabolism [23]?
A: Metabolite_Detected

Q: What about the Vdss [24] of the same compound?
A: 28 L/kg

Q: What about the solubility kinetic [1] of the same compound?
A: 200 µM (≈ 104 µg/mL)

Q: And the Tmax [8]?
A: 0.5 h

Q: And the AUC(0-inf) [25]?
A: 17000 ng·h/mL

Q: And the AUC(0-t) [9]?
A: 4310 ng·h/mL

Q: And the half-life [26]?
A: 4.63 h

Q: And the MRT [27]?
A: 3.3 h

Q: And the AUC(0-t) [10]?
A: 32.6 ng·h/mL

Q: And the half-life [11]?
A: 8.55 h

Q: What about the Tmax [28] of the same compound?
A: 0.5 h

Q: And the bioavailability [12]?
A: 0%

Q: And the Cmax [29]?
A: 5040 ng/mL

Q: And the Drug metabolism [30]?
A: Metabolite_Detected

Q: And the AUC(0-inf) [13]?
A: 4410 ng·h/mL

Q: What about the MRT [14] of the same compound?
A: 1.64 h

Q: And the Drug metabolism [31]?
A: Metabolite_Detected

Q: And the half-life [15]?
A: 21.6 h

Q: What about the Drug metabolism [32] of the same compound?
A: Metabolite_Detected

Q: And the CL [16]?
A: 37.8 mL/min/kg

Q: And the Drug metabolism [33]?
A: Metabolite_Detected

Q: And the Drug metabolism [34]?
A: Metabolite_Detected

Q: What about the Drug metabolism [35] of the same compound?
A: Metabolite_Detected

Q: And the Drug metabolism [36]?
A: Metabolite_Detected

Q: Which solubility kinetic [1] does the source give for `Cc1ccc2oc(-c3c4c(N)n[nH]c(=O)c4nn3-c3ccc(NC(=O)/C=C/CN4CCOCC4)cc3)c(C)c2c1` here?
A: 50 µM (≈ 27 µg/mL)
